Assays:
Heart [1] = assay: Biodistribution in CD1 mouse heart at 200 to 300 kBq, iv measured at 60 mins by gamma counting analysis; assay type: ADME, organism-based; conditions: in vivo, 1 h
Procedure, shortened: (§1)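 Female CD-1 mice, 200–300 kBq radiotracer given iv, n = 3 per time point. Animals anaesthetised for blood and urine sampling, then killed by cervical dislocation at 5, 15, 30 or 60 min p.i. Organs removed, weighed and gamma-counted; uptake expressed as % injected dose per g wet tissue.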

Spleen [2] = assay: Biodistribution in CD1 mouse spleen at 200 to 300 kBq, iv measured at 60 mins by gamma counting analysis; assay type: ADME, organism-based; conditions: in vivo, 1 h
Procedure, shortened: (§2)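 Female CD-1 mice received 200–300 kBq [18F]radiotracer intravenously. Blood and urine were sampled under anaesthesia, then mice were killed by cervical dislocation at 5, 15, 30 or 60 min p.i. (n = 3; control at 60 min n = 7). Organs were removed and weighed, activity was gamma-counted, and uptake was expressed as % injected dose per g wet tissue.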

Mus musculus [3] = assay: Biodistribution in CD1 mouse thymus at 200 to 300 kBq, iv measured at 5 mins by gamma counting analysis; assay type: ADME, organism-based; conditions: in vivo
Procedure, shortened: (§3)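 Female CD-1 mice given 200–300 kBq tracer intravenously. Animals anaesthetised for blood and urine sampling, then killed by cervical dislocation at 5, 15, 30 or 60 min (n = 3 per time; n = 7 at 60 min). Organs removed and weighed, activity gamma-counted, expressed as % injected dose per g wet weight. Blocking arm: 10 mg/kg i.p. in 0.9% saline, 10 min before tracer; two-tailed unpaired t test versus control.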

Kidney [4] = assay: Biodistribution in CD1 mouse kidney at 200 to 300 kBq, iv measured at 60 mins by gamma counting analysis in presence of SSR180711; assay type: ADME, organism-based; conditions: in vivo, 1 h
Procedure, shortened: (§4)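 Blocking study in female CD-1 mice, n = 7 per blocker, with a matching control group. SSR180711 or NS6740 given at 10 mg kg⁻¹ ip in 0.9% saline 10 min before iv radiotracer (200–300 kBq). Organs taken at 60 min p.i., weighed and gamma-counted; uptake as % ID per g wet weight. Compared with control by two-tailed independent Student's t test.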

Mus musculus [5] = assay: Biodistribution in CD1 mouse adrenal at 200 to 300 kBq, iv measured at 60 mins by gamma counting analysis in presence of SSR180711; assay type: ADME, organism-based, Adrenal gland; conditions: in vivo, 1 h; procedure, shortened: as §4
Stomach [6] = assay: Biodistribution in CD1 mouse stomach at 200 to 300 kBq, iv measured at 15 mins by gamma counting analysis; assay type: ADME, organism-based; conditions: in vivo, 0.25 h; procedure, shortened: as §2
Pancreas [7] = assay: Biodistribution in CD1 mouse pancreas at 200 to 300 kBq, iv measured at 60 mins by gamma counting analysis; assay type: ADME, organism-based; conditions: in vivo, 1 h; procedure, shortened: as §2
Heart [8] = assay: Biodistribution in CD1 mouse heart at 200 to 300 kBq, iv measured at 60 mins by gamma counting analysis in presence of SSR180711; assay type: ADME, organism-based; conditions: in vivo, 1 h; procedure, shortened: as §4
Femur [9] = assay: Biodistribution in CD1 mouse femur at 200 to 300 kBq, iv measured at 60 mins by gamma counting analysis in presence of SSR180711; assay type: ADME, organism-based; conditions: in vivo, 1 h; procedure, shortened: as §4
Femur [10] = assay: Biodistribution in CD1 mouse femur at 200 to 300 kBq, iv measured at 60 mins by gamma counting analysis; assay type: ADME, organism-based; conditions: in vivo, 1 h; procedure, shortened: as §1
Liver = assay: Biodistribution in CD1 mouse liver at 200 to 300 kBq, iv measured at 30 mins by gamma counting analysis; assay type: ADME, organism-based; conditions: in vivo, 0.5 h; procedure, shortened: as §2
Kidney [11] = assay: Biodistribution in CD1 mouse kidney at 200 to 300 kBq, iv measured at 5 mins by gamma counting analysis; assay type: ADME, organism-based; conditions: in vivo; procedure, shortened: as §1
[12] = Biodistribution in CD1 mouse urine at 200 to 300 kBq, iv measured at 15 mins by gamma counting analysis; assay type: ADME, organism-based; conditions: in vivo, 0.25 h; procedure, shortened: as §3
Lung = assay: Biodistribution in CD1 mouse lung at 200 to 300 kBq, iv measured at 60 mins by gamma counting analysis in presence of SSR180711; assay type: ADME, organism-based; conditions: in vivo, 1 h
Procedure, shortened: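 Blocking design in female CD-1 mice, n = 7 per group. The blocker was given at 10 mg kg^-1 i.p. in 0.9% saline 10 min before i.v. 200–300 kBq [18F]radiotracer. Mice were killed at 60 min p.i. and organs weighed and gamma-counted as % ID per g wet weight. Blocked groups were compared with controls by two-tailed independent Student's t test.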

Mus musculus [13] = assay: Biodistribution in CD1 mouse adrenal at 200 to 300 kBq, iv measured at 5 mins by gamma counting analysis; assay type: ADME, organism-based, Adrenal gland; conditions: in vivo; procedure, shortened: as §1
Mus musculus [14] = assay: Biodistribution in CD1 mouse large intestine at 200 to 300 kBq, iv measured at 30 mins by gamma counting analysis; assay type: ADME, organism-based; conditions: in vivo, 0.5 h; procedure, shortened: as §1
Kidney [15] = assay: Biodistribution in CD1 mouse kidney at 200 to 300 kBq, iv measured at 30 mins by gamma counting analysis; assay type: ADME, organism-based; conditions: in vivo, 0.5 h; procedure, shortened: as §1
[16] = Biodistribution in CD1 mouse urine at 200 to 300 kBq, iv measured at 30 mins by gamma counting analysis; assay type: ADME, organism-based; conditions: in vivo, 0.5 h; procedure, shortened: as §3
Pancreas [17] = assay: Biodistribution in CD1 mouse pancreas at 200 to 300 kBq, iv measured at 15 mins by gamma counting analysis; assay type: ADME, organism-based; conditions: in vivo, 0.25 h; procedure, shortened: as §2
Brain [18] = assay: Biodistribution in CD1 mouse brain at 200 to 300 kBq, iv measured at 5 mins by gamma counting analysis; assay type: ADME, organism-based; conditions: in vivo; procedure, shortened: as §1
Brain [19] = assay: Biodistribution in CD1 mouse brain at 200 to 300 kBq, iv measured at 15 mins by gamma counting analysis; assay type: ADME, organism-based; conditions: in vivo, 0.25 h; procedure, shortened: as §1
Heart [20] = assay: Biodistribution in CD1 mouse heart at 200 to 300 kBq, iv measured at 5 mins by gamma counting analysis; assay type: ADME, organism-based; conditions: in vivo; procedure, shortened: as §1
Zone of skin = assay: Biodistribution in CD1 mouse skin at 200 to 300 kBq, iv measured at 60 mins by gamma counting analysis; assay type: ADME, organism-based; conditions: in vivo, 1 h; procedure, shortened: as §2
Kidney [21] = assay: Biodistribution in CD1 mouse kidney at 200 to 300 kBq, iv measured at 15 mins by gamma counting analysis; assay type: ADME, organism-based; conditions: in vivo, 0.25 h; procedure, shortened: as §1
Mus musculus [22] = assay: Biodistribution in CD1 mouse thymus at 200 to 300 kBq, iv measured at 15 mins by gamma counting analysis; assay type: ADME, organism-based; conditions: in vivo, 0.25 h; procedure, shortened: as §2
Brain [23] = assay: Biodistribution in CD1 mouse brain at 200 to 300 kBq, iv measured at 60 mins by gamma counting analysis in presence of SSR180711; assay type: ADME, organism-based; conditions: in vivo, 1 h; procedure, shortened: as §4
Blood = assay: Biodistribution in CD1 mouse blood at 200 to 300 kBq, iv measured at 5 mins by gamma counting analysis; assay type: ADME, organism-based; conditions: in vivo; procedure, shortened: as §1
Mus musculus [24] = assay: Biodistribution in CD1 mouse small intestine at 200 to 300 kBq, iv measured at 5 mins by gamma counting analysis; assay type: ADME, organism-based; conditions: in vivo; procedure, shortened: as §2
[25] = Biodistribution in CD1 mouse urine at 200 to 300 kBq, iv measured at 5 mins by gamma counting analysis; assay type: ADME, organism-based; conditions: in vivo; procedure, shortened: as §3
Stomach [26] = assay: Biodistribution in CD1 mouse stomach at 200 to 300 kBq, iv measured at 60 mins by gamma counting analysis; assay type: ADME, organism-based; conditions: in vivo, 1 h; procedure, shortened: as §2
Mus musculus [27] = assay: Biodistribution in CD1 mouse small intestine at 200 to 300 kBq, iv measured at 60 mins by gamma counting analysis; assay type: ADME, organism-based; conditions: in vivo, 1 h; procedure, shortened: as §2
Urinary bladder = assay: Biodistribution in CD1 mouse bladder at 200 to 300 kBq, iv measured at 15 mins by gamma counting analysis; assay type: ADME, organism-based; conditions: in vivo, 0.25 h; procedure, shortened: as §1
Spleen [28] = assay: Biodistribution in CD1 mouse spleen at 200 to 300 kBq, iv measured at 5 mins by gamma counting analysis; assay type: ADME, organism-based; conditions: in vivo; procedure, shortened: as §2

SMILES: O=C(Oc1ccc(Br)cc1)N1CCN2CCC1CC2 [SSR180711]
- Drug uptake (Heart [1]): 1.84 % ID/g
- Drug uptake (Spleen [2]): 7.46 % ID/g
- Drug uptake (Mus musculus [3]): 1.95 % ID/g
- Drug uptake (Kidney [4]): 10.5 % ID/g
- Drug uptake (Mus musculus [5]): 3.65 % ID/g
- Drug uptake (Stomach [6]): 5.45 % ID/g
- Drug uptake (Pancreas [7]): 3.12 % ID/g
- Drug uptake (Heart [8]): 1.81 % ID/g
- Drug uptake (Femur [9]): 1.43 % ID/g
- Drug uptake (Femur [10]): 2.09 % ID/g
- Drug uptake (Liver): 8.51 % ID/g
- Drug uptake (Kidney [11]): 10.6 % ID/g
- Drug uptake [12]: 122 % ID/g
- Drug uptake (Lung): 4.41 % ID/g
- Drug uptake (Mus musculus [13]): 5.78 % ID/g
- Drug uptake (Mus musculus [14]): 2.7 % ID/g
- Drug uptake (Kidney [15]): 8.5 % ID/g
- Drug uptake [16]: 123 % ID/g
- Drug uptake (Pancreas [17]): 5.48 % ID/g
- Drug uptake (Brain [18]): 0.16 % ID/g
- Drug uptake (Brain [19]): 0.24 % ID/g
- Drug uptake (Heart [20]): 3.35 % ID/g
- Drug uptake (Zone of skin): 1.94 % ID/g
- Drug uptake (Kidney [21]): 10.6 % ID/g
- Drug uptake (Mus musculus [22]): 2.98 % ID/g
- Drug uptake (Brain [23]): 0.15 % ID/g
- Drug uptake (Blood): 1.6 % ID/g
- Drug uptake (Mus musculus [24]): 3.44 % ID/g
- Drug uptake [25]: 23.9 % ID/g
- Drug uptake (Stomach [26]): 8.13 % ID/g
- Drug uptake (Mus musculus [27]): 16.1 % ID/g
- Drug uptake (Urinary bladder): 2.19 % ID/g
- Drug uptake (Spleen [28]): 4.22 % ID/g
